In ChEMBL document CHEMBL1137542, “Probing multivalent carbohydrate-lectin interactions by an enzyme-linked lectin assay employing covalently immobilized carbohydrates” (Bioorg Med Chem, 2007) one finds IC50 and Activity data, which are given here for 11 compounds.

A short description of test [1]: Inhibition of binding of HRP labeled WGA to immobilized porcine stomach […]. Further details: species or system Triticum aestivum. A digest of the protocol: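 Plates coated overnight at room temperature with porcine stomach mucin (4.12 μg mL⁻¹ in PBS, pH 7.3), then blocked with 1% BSA, 90 min at 37 °C. WGA-HRP (1 μg mL⁻¹ final) pre-incubated 60 min at 37 °C with serially diluted inhibitor, then 90 min at 37 °C on plates. ABTS/H₂O₂ read-out at pH 4.0, 30 min, stopped with H₂SO₄, A405. IC50 from % inhibition curves, duplicate.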

Test [2] relates to Triticum aestivum. Briefly: Inhibition of binding of HRP labeled WGA to immobilized porcine stomach […] relative to N-acetyl-glucosamine. The gist of the method:
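IC50 measured in the PSM-coated ELLA (WGA-HRP 1 μg mL⁻¹ final, 60 min pre-incubation with inhibitor, 90 min at 37 °C, ABTS read at 405 nm, duplicate). Relative potency β is the GlcNAc IC50 divided by the ligand IC50, with GlcNAc set to β = 1.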

In test [3] the test system is Triticum aestivum. Briefly: Inhibition of binding of HRP labeled WGA to immobilized N-acetyl-glucosamine relative to N-acetyl-glucosamine. A digest of the protocol: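 IC50 values come from the covalently immobilized GlcNAc ELLA (thiourea-linked spacer GlcNAc, WGA-HRP 1 μg mL⁻¹, 37 °C incubations, ABTS read at 405 nm, duplicate). β expresses potency relative to GlcNAc, with GlcNAc set to β = 1.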

A short description of test [4]: Inhibition of binding of HRP labeled WGA to immobilized N-acetyl-glucosamine. Further details: species or system Triticum aestivum. The gist of the method:
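Covalent GlcNAc surface: amino plates activated with 0.5% 1,4-phenylene diisothiocyanate in DMSO for 3 h, then treated overnight with 1 mM spacer-linked GlcNAc amine at pH 10.1. Blocking was 1% BSA. WGA-HRP (1 μg mL⁻¹ final) was pre-incubated with inhibitor dilutions for 60 min at 37 °C, then incubated on the plates for 90 min at 37 °C. ABTS/H₂O₂ read at 405 nm. IC50 from % inhibition, duplicate.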

Structures are written as SMILES. pIC50: −log10 of the molar value.

As usually defined, the pIC50 is the negative decadic logarithm of the IC50, by convention in mol/L. The low end stands for a high IC50, the high end for a low IC50. On to `CC(=O)N[C@H]1[C@H](OC/C=C\COC(=O)NCCCOCCCCOCCCNC(=O)OC/C=C\CO[C@@H]2O[C@H](CO)[C@@H](O)[C@H](O)[C@H]2NC(C)=O)O[C@H](CO)[C@@H](O)[C@@H]1O`, for which the pIC50 in test [1] is 1.22. Besides, the Activity in the test with Triticum aestivum [2] was found to be 17.

For `C=CCO[C@@H]1O[C@H](CO)[C@@H](O)[C@H](O)[C@H]1NC(C)=O`, the Activity came out at 2.3 with Triticum aestivum [3] and 3.6 with Triticum aestivum [2]. For the same compound, the figures for the pIC50 in test [4] and in test [1] were 5.00 and 0.55, respectively.

For `CC(=O)N[C@H]1[C@H](OC/C=C\COC(=O)NCCN(CCNC(=O)OC/C=C\CO[C@@H]2O[C@H](CO)[C@@H](O)[C@H](O)[C@H]2NC(C)=O)CCNC(=O)OC/C=C\CO[C@@H]2O[C@H](CO)[C@@H](O)[C@H](O)[C@H]2NC(C)=O)O[C@H](CO)[C@@H](O)[C@@H]1O`, the Activity stood at 420 with Triticum aestivum [3] and 40 in the test with Triticum aestivum [2]. Besides, the pIC50 in test [4] was 7.26; in test [1] it was 1.60.

Take `CC(=O)N[C@H]1[C@H](OC/C=C\COC(=O)NCc2ccc(CNC(=O)OC/C=C\CO[C@@H]3O[C@H](CO)[C@@H](O)[C@H](O)[C@H]3NC(C)=O)cc2)O[C@H](CO)[C@@H](O)[C@@H]1O`: the Activity came out at 260 in the test with Triticum aestivum [3] and 67 in the test on Triticum aestivum [2]. Also, the pIC50 is 7.06 in test [4] and 1.82 in test [1].

The compound `CCCNC(=O)OC/C=C\CO[C@@H]1O[C@H](CO)[C@@H](O)[C@H](O)[C@H]1NC(C)=O` showed a negative logarithm of the IC50 (pIC50) in test [1] of 0.62. Moreover, the Activity with Triticum aestivum [2] came out at 4.2.

For the compound `CC(=O)N[C@H]1[C@H](OC/C=C\CO)O[C@H](CO)[C@@H](O)[C@@H]1O`, the figures for the Activity in the test with Triticum aestivum [3] and in the test with Triticum aestivum [2] were 1.9 and 2, respectively. In addition, the negative logarithm of the IC50 (pIC50) was 4.92 in test [4] and 0.30 in test [1].

Turning to `CC(=O)N[C@H]1[C@H](OC/C=C\COC(=O)NCc2cccc(CNC(=O)OC/C=C\CO[C@@H]3O[C@H](CO)[C@@H](O)[C@H](O)[C@H]3NC(C)=O)c2)O[C@H](CO)[C@@H](O)[C@@H]1O`, in test [1], the pIC50 was 1.70. Besides, the Activity in the test on Triticum aestivum [2] worked out at 50.

In turn, `CC(=O)N[C@H]1[C@H](OC/C=C\COC(=O)NCCNCCNC(=O)OC/C=C\CO[C@@H]2O[C@H](CO)[C@@H](O)[C@H](O)[C@H]2NC(C)=O)O[C@H](CO)[C@@H](O)[C@@H]1O` had a pIC50 in test [1] of 1.40. The compound further gave an Activity in the test on Triticum aestivum [2] of 25.

The compound `CC(=O)N[C@H]1[C@H](OC/C=C\COC(=O)NCc2ccccc2)O[C@H](CO)[C@@H](O)[C@@H]1O` had a pIC50 in test [1] of 1.00. In the test with Triticum aestivum [2], this compound registered an Activity of 10.

With `CC(=O)N[C@H]1[C@H](OC/C=C\COC(=O)NCCCOCCOCCOCCCNC(=O)OC/C=C/CO[C@@H]2O[C@H](CO)[C@@H](O)[C@H](O)[C@H]2NC(C)=O)O[C@H](CO)[C@@H](O)[C@@H]1O`, the figures for the Activity in the test on Triticum aestivum [3] and in the test on Triticum aestivum [2] were 80 and 13, respectively. Besides, the pIC50 in test [4] was 6.54; in test [1] it was 1.12.

On to `CC(=O)N[C@@H]1[C@@H](O)[C@H](O)[C@@H](CO)O[C@H]1O` [N-ACETYLGLUCOSAMINE], for which the pIC50 in test [4] was 4.64; in test [1], 0.00. The same compound showed an Activity in the test on Triticum aestivum [2] of 1.
